According to ChEMBL document CHEMBL3085642, “Synthesis and evaluation of novel 4-nitropyrrole-based 1,3,4-oxadiazole derivatives as antimicrobial and anti-tubercular agents” (Eur J Med Chem, 2013):
Converted amounts (≈) assume the structure as drawn.

Assays:
Candida albicans [1] = assay: Antifungal activity against Candida albicans after 48 hrs by two fold agar dilution method; assay type: functional
Procedure, shortened: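 Two-fold serial dilutions in DMSO were tested against C. albicans by agar dilution. Cultures were incubated for 48 h at 35 °C and growth was monitored. MIC was taken as the lowest concentration (highest dilution) that arrested fungal growth.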

Staphylococcus aureus [2] = assay: Ratio of ciprofloxacin MIC to compound MIC against Staphylococcus aureus ATCC 25923; assay type: functional
Vero = assay: Cytotoxicity against african green monkey Vero cells after 72 hrs by MTT assay; assay type: cell-based; conditions: Chlorocebus sabaeus
Procedure, shortened: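 Vero cells were exposed to compounds for 72 h. Viability was measured by cellular conversion of MTT into formazan (non-radioactive proliferation assay), and the cytotoxic concentration was reported as IC50.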

Staphylococcus aureus [3] = assay: Antibacterial activity against methicillin-susceptible Staphylococcus aureus ATCC 35556 by broth dilution method; assay type: functional
Klebsiella pneumoniae = assay: Antibacterial activity against Klebsiella pneumoniae by two fold broth dilution method; assay type: functional
Bacillus spizizenii = assay: Antibacterial activity against Bacillus subtilis ATCC 6633 by two fold broth dilution method; assay type: functional
Escherichia coli = assay: Antibacterial activity against Escherichia coli ATCC 25922 by two fold broth dilution method; assay type: functional
Staphylococcus aureus [4] = assay: Antibacterial activity against Staphylococcus aureus ATCC 25923 by two fold broth dilution method; assay type: functional
Candida albicans [5] = assay: Ratio of ampotericin-B MIC to compound MIC against Candida albicans; assay type: functional
Staphylococcus aureus [6] = assay: Antibacterial activity against methicillin-resistant Staphylococcus aureus ATCC 43866 by broth dilution method; assay type: functional
[7] = system: Mycobacterium tuberculosis; assay: Antitubercular activity against Mycobacterium tuberculosis H37Rv after 7 days by resazurin microtitre assay; assay type: functional; conditions: 168 h
Staphylococcus aureus [8] = assay: Ratio of ciprofloxacin MIC to compound MIC against methicillin-susceptible Staphylococcus aureus ATCC 35556; assay type: functional

Row | SMILES | MIC (Candida albicans [1]) [µg/mL] | Ratio (Staphylococcus aureus [2]) | IC50 (Vero) [µM] | MIC (Staphylococcus aureus [3]) [µg/mL] | MIC (Klebsiella pneumoniae) [µg/mL] | MIC (Bacillus spizizenii) [µg/mL] | MIC (Escherichia coli) [µg/mL] | MIC (Staphylococcus aureus [4]) [µg/mL] | Ratio (Candida albicans [5]) | MIC (Staphylococcus aureus [6]) [µg/mL] | MIC [7] [µg/mL] | Ratio (Staphylococcus aureus [8])
1 | Cc1ccc(-c2nnc(-c3cc([N+](=O)[O-])cn3C)o2)s1 | 1.56 (≈ 5.37 µM) | 2 | 98.3 | 1.56 (≈ 5.37 µM) | 12.5 (≈ 43.1 µM) | 1.56 (≈ 5.37 µM) | 6.25 (≈ 21.5 µM) | 0.78 (≈ 2.69 µM) | 2 | 1.56 (≈ 5.37 µM) |  | 
2 | O=[N+]([O-])c1c[nH]c(-c2nnc(-c3ccccc3)o2)c1 | 12.5 (≈ 48.8 µM) |  | 423 | 1.56 (≈ 6.09 µM) | 25 (≈ 97.6 µM) | 3.12 (≈ 12.2 µM) | 6.25 (≈ 24.4 µM) | 3.12 (≈ 12.2 µM) |  | 3.12 (≈ 12.2 µM) | 56.3 (≈ 220 µM) | 
3 | O=[N+]([O-])c1c[nH]c(-c2nnc(-c3ccccc3Br)o2)c1 | 3.12 (≈ 9.33 µM) |  | 190 | 1.56 (≈ 4.66 µM) | 25 (≈ 74.6 µM) | 1.56 (≈ 4.66 µM) | 1.56 (≈ 4.66 µM) | 1.56 (≈ 4.66 µM) |  | 3.12 (≈ 9.33 µM) | 0.81 (≈ 2.42 µM) | 
4 | O=[N+]([O-])c1c[nH]c(-c2nnc(C3(c4ccccc4)CC3)o2)c1 | 25 (≈ 84.4 µM) | 2 | 380 | 1.56 (≈ 5.27 µM) | 25 (≈ 84.4 µM) | 3.12 (≈ 10.5 µM) | 1.56 (≈ 5.27 µM) | 0.78 (≈ 2.63 µM) |  | 3.12 (≈ 10.5 µM) | 56.8 (≈ 192 µM) | 
5 | Cn1cc([N+](=O)[O-])cc1-c1nnc(Cc2ccc(F)c3ccccc23)o1 | 1.56 (≈ 4.43 µM) | 2 | 119 | 0.39 (≈ 1.11 µM) | 12.5 (≈ 35.5 µM) | 1.56 (≈ 4.43 µM) | 6.25 (≈ 17.7 µM) | 0.78 (≈ 2.21 µM) | 2 | 1.56 (≈ 4.43 µM) |  | 2
6 | O=[N+]([O-])c1c[nH]c(-c2nnc(-c3cccs3)o2)c1 | 6.25 (≈ 23.8 µM) |  | 418 | 3.12 (≈ 11.9 µM) | 25 (≈ 95.3 µM) | 1.56 (≈ 5.95 µM) | 1.56 (≈ 5.95 µM) | 1.56 (≈ 5.95 µM) |  | 3.12 (≈ 11.9 µM) | 87.1 (≈ 332 µM) | 
7 | Cn1cc([N+](=O)[O-])cc1-c1nnc(-c2cc3cc(Cl)ccc3[nH]2)o1 | 1.56 (≈ 4.54 µM) | 3 | 743 | 0.39 (≈ 1.13 µM) | 12.5 (≈ 36.4 µM) | 1.56 (≈ 4.54 µM) | 1.56 (≈ 4.54 µM) | 0.39 (≈ 1.13 µM) |  | 1.56 (≈ 4.54 µM) | 24 (≈ 69.8 µM) | 
8 | O=[N+]([O-])c1c[nH]c(-c2nnc(-c3cccc([N+](=O)[O-])c3O)o2)c1 | 3.12 (≈ 9.85 µM) |  | 498 | 1.56 (≈ 4.92 µM) | 25 (≈ 78.8 µM) | 3.12 (≈ 9.85 µM) | 6.25 (≈ 19.7 µM) | 1.56 (≈ 4.92 µM) |  | 3.12 (≈ 9.85 µM) | 1.8 (≈ 5.67 µM) | 
9 | O=[N+]([O-])c1c[nH]c(-c2nnc(-c3ccns3)o2)c1 | 3.12 (≈ 11.9 µM) |  | 532 | 1.56 (≈ 5.93 µM) | 25 (≈ 95 µM) | 3.12 (≈ 11.9 µM) | 6.25 (≈ 23.7 µM) | 1.56 (≈ 5.93 µM) |  | 3.12 (≈ 11.9 µM) | 62.7 (≈ 238 µM) | 
10 | Cn1cc([N+](=O)[O-])cc1-c1nnc(-c2cc3ccccc3[nH]2)o1 | 1.56 (≈ 5.04 µM) | 2 | 109 | 0.39 (≈ 1.26 µM) | 12.5 (≈ 40.4 µM) | 1.56 (≈ 5.04 µM) | 6.25 (≈ 20.2 µM) | 0.78 (≈ 2.52 µM) | 2 | 1.56 (≈ 5.04 µM) |  | 2
11 | O=[N+]([O-])c1c[nH]c(-c2nnc(Cc3ccccc3F)o2)c1 | 3.12 (≈ 10.8 µM) |  | 620 | 1.56 (≈ 5.41 µM) | 25 (≈ 86.7 µM) | 1.56 (≈ 5.41 µM) | 1.56 (≈ 5.41 µM) | 1.56 (≈ 5.41 µM) |  | 3.12 (≈ 10.8 µM) | 0.46 (≈ 1.6 µM) | 
12 | O=[N+]([O-])c1c[nH]c(-c2nnc(-c3cc4cc(Cl)ccc4[nH]3)o2)c1 | 3.12 (≈ 9.48 µM) |  | 329 | 1.56 (≈ 4.73 µM) | 25 (≈ 75.8 µM) | 3.12 (≈ 9.48 µM) | 1.56 (≈ 4.73 µM) | 1.56 (≈ 4.73 µM) |  | 3.12 (≈ 9.48 µM) | 3.4 (≈ 10.3 µM) | 
13 | N#Cc1ccc(-c2nnc(-c3cc([N+](=O)[O-])c[nH]3)o2)cc1 | 3.12 (≈ 11.1 µM) |  | 199 | 1.56 (≈ 5.55 µM) | 25 (≈ 88.9 µM) | 3.12 (≈ 11.1 µM) | 3.12 (≈ 11.1 µM) | 1.56 (≈ 5.55 µM) |  | 3.12 (≈ 11.1 µM) | 26.8 (≈ 95.3 µM) | 
14 | Cn1cc([N+](=O)[O-])cc1-c1nnc(-c2ccns2)o1 | 1.56 (≈ 5.63 µM) | 2 | 320 | 0.39 (≈ 1.41 µM) | 12.5 (≈ 45.1 µM) | 1.56 (≈ 5.63 µM) | 6.25 (≈ 22.5 µM) | 0.78 (≈ 2.81 µM) | 2 | 1.56 (≈ 5.63 µM) |  | 2
15 | COc1ccc(-c2nnc(-c3cc([N+](=O)[O-])c[nH]3)o2)cc1 | 3.12 (≈ 10.9 µM) |  | 409 | 1.56 (≈ 5.45 µM) | 25 (≈ 87.3 µM) | 3.12 (≈ 10.9 µM) | 6.25 (≈ 21.8 µM) | 1.56 (≈ 5.45 µM) |  | 3.12 (≈ 10.9 µM) | 34 (≈ 119 µM) | 
16 | COc1cccc(OC)c1-c1nnc(-c2cc([N+](=O)[O-])c[nH]2)o1 | 3.12 (≈ 9.88 µM) |  | 170 | 1.56 (≈ 4.93 µM) | 25 (≈ 79 µM) | 3.12 (≈ 9.88 µM) | 3.12 (≈ 9.88 µM) | 1.56 (≈ 4.93 µM) |  | 3.12 (≈ 9.88 µM) | 5.4 (≈ 17.1 µM) | 
